Compound activity (PubChem BioAssay)
NLRP3 yeast inh: blocks the NALP3 inflammasome reconstituted in yeast. 0.39% of 330,000 active. inhibition, % at 10 µM. Yeast reconstituted NLRP3/ASC/caspase-1, beta-gal luminescence, 24 h;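 active means inhibition of 50% or more; inactive means inhibition below 50%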
Beta apoptosis: blocks beta cell apoptosis; 0.8% of 300,000 active; protection from apoptosis, % (no concentration beside the values); INS-1E cytokine-induced death, ATP luminescence, 48 h; percent of positive-control rescue, neutral wells zero;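 active means Every replicate reaches about 75%, or at least half do and their mean reaches it too, limit read from the data; inconclusive means At least half of replicates reach the limit but their mean does not; inactive means Under half of replicates reach the limit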;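 further: higher means more ATP so stronger rescue from cytokine killing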
CSC inhib: blocks cancer stem cells; cancer stem cell-like cells viability, luminescence; inhibition, % at 7.5 µM; 1.1% of 300,000 active; AID 2717; in the data active means inhibition above about 75%; inconclusive means no clear call, values can overlap the other calls; tested in HMLE shEcad cells
Calb FLC: C. albicans growth modulation with fluconazole; C. albicans CaCi-2 + fluconazole, Alamar Blue growth, 48 h; growth inhibition, % (concentration not given with the values); 0.57% of 300,000 active;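 active means growth inhibition above about 58% in most replicates, limit read from the data, passing the limit was not always enough; inconclusive means exactly half the replicates above a set limit; inactive means most replicates below a set limit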;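 further: all wells also contain fluconazole at 8 µg/ml as a sub-toxic cotreatment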
T cruzi repl: T. cruzi replication inhibition. T. cruzi beta-gal in NIH3T3, luminescence, 90 h. inhibition, % (concentration not given with the values). 1.4% of 300,000 active. AID 1885;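 active means mean inhibition across valid replicates above about 55%, limit read from the data; inconclusive means mean below that limit but half or more replicates reach it; inactive means mean below it, under half of replicates reach it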;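 further: signal also drops with host cell toxicity which is not excluded here; higher percent means less beta-gal luminescence so fewer parasites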
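System: Mouse NIH/3T3 fibroblasts infected with β-gal-expressing T. cruzi Tulahuen C4 | Quantity: NIH/3T3 cells, 5,000 per well | Reagent: 5000 reporter trypomastigotes per well | Dosing: Compound pinned at 50 nL/well, DMSO | Schedule: 3 h host attachment, then at least 90 h co-culture | Detection: GalScreen luminescence, 60 min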
Mdm2 MdmX PPI: inhibitors of human Mdm2/MdmX interaction; inhibition, % at 8 µM; SaOS-2 split-luciferase Mdm2/MdmX complementation, luminescence; O15151+Q00987; 3% of 330,000 active;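 active means inhibition of at least 50% at 8 µM in the primary screen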
Target sequence (O15151 whole entry, looked up): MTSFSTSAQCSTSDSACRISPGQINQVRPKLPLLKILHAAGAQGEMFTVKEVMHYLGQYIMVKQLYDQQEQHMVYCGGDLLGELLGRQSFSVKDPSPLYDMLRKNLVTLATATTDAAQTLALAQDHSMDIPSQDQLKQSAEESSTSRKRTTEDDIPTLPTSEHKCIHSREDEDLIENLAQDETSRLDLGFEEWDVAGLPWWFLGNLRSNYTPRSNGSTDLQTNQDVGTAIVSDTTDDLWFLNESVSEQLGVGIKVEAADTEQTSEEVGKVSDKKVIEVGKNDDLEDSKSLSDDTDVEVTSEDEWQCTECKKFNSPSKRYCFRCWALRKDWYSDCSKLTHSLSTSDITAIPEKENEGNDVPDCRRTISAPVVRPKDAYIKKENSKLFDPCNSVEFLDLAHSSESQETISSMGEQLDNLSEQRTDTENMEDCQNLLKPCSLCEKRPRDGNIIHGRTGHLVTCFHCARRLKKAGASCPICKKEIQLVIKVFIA
Target sequence (Q00987 whole entry, looked up): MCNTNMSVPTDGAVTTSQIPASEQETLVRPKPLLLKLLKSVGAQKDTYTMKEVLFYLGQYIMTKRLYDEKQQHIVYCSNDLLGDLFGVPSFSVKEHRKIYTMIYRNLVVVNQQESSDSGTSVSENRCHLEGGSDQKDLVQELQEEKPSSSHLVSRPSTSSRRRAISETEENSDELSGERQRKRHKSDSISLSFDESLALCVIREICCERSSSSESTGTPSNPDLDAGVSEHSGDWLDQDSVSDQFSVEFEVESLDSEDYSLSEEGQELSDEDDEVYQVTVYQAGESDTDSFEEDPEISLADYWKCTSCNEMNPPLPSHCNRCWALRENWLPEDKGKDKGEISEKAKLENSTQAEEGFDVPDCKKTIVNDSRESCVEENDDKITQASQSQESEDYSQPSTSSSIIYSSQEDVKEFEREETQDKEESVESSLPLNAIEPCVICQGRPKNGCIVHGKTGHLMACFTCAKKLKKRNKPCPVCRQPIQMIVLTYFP
Each line names hits and unclear results; the compound was inactive in the other large screens. An excerpt weighted towards active compounds, which were near 5.3% of everything screened.

O=C(Nc1cccnc1)c1cn(-c2ccccc2)nc1-c1cccs1	none
CN(C)S(=O)(=O)c1ccc(Cl)c(C(=O)NNC(=O)c2ccc3c(c2)OCO3)c1	none (no result: Calb FLC, T cruzi repl)
O=C(Nc1nc2ccc(S(=O)(=O)N3CCCCC3)cc2s1)c1ccncc1	Calb FLC 103
Cc1cccnc1NC(=S)NC(=O)c1cccs1	none
CCCCn1nnc(NC(=O)c2ccc(-c3cccc(Cl)c3)o2)n1	none
C1CCC(c2nn3c(-c4n[nH]c5c4CCC5)nnc3s2)CC1	none
CC(C)c1ccc(NC(=O)c2snc3ccc(Cl)cc23)cc1	CSC inhib 80
O=C(c1ccc([N+](=O)[O-])cc1)N1CCSC1c1ccccc1 (configuration not stated)	none
Cc1cc(C)c(NC(=S)N(C)C)cc1C	none
COc1ccc2cc3cc(C(=O)NCCN4CCN(Cc5ccccc5)CC4)oc3nc2c1	T cruzi repl 64
CCC1CSC(Nc2ccc(C(=O)/C=C/c3cccc(C)c3)cc2)=N1 (configuration not stated)	CSC inhib 87, T cruzi repl 60
CC1=CC(C)(C)N(S(=O)(=O)c2ccc(F)cc2)c2ccc(C)cc21	CSC inhib 87, Calb FLC inconclusive
CCCOC(=O)c1cccc(Nc2nc(-c3cccnc3)nc3ccccc23)c1	T cruzi repl 65
Cc1cnc(C(=O)OCC(=O)Nc2c(Cl)cc(Cl)cc2Cl)cn1	none (no result: Calb FLC, T cruzi repl)
O=C(COC(=O)Cc1n[nH]c(=O)c2ccccc12)Nc1ccc(Cl)cc1F	none
CCCOc1ccc(NCC(=O)Nc2ccc(C)cc2C)cc1	T cruzi repl 75.9
CCC(=O)OCC(=O)N=c1sccn1Cc1ccccc1Cl	none
O=[N+]([O-])c1ccc2[nH]c(O)c(N=Nc3ccc(F)cc3)c2c1	none
Cc1ccc(NC(=O)CCc2nnc3ccc(NCc4ccco4)nn23)cc1F	none
Cc1cccn2c(=O)c3cc(C(=O)NC4CCCC4)c(=N)n(CCc4ccccc4)c3nc12	none
Cc1cc(C)c(C#N)c(SCCN2CCCCC2)n1	none
O=S(=O)(O)c1cc(O)c2c(O)c(N=Nc3cc(Cl)ccc3O)c(S(=O)(=O)O)cc2c1	Calb FLC 85
CC1CC2=C(NC(=S)NC2c2cccc(F)c2)/C(=C/c2cccc(F)c2)C1 (configuration not stated)	T cruzi repl 59 (no result: NLRP3 yeast inh, Beta apoptosis, CSC inhib, Mdm2 MdmX PPI)
Fc1ccc2c(c1)C(c1ccc(N3CCOCC3)cc1)=NNC(c1cccs1)=N2	Calb FLC inconclusive
C=C(C)C(=O)Nc1cccc(C2=NOC3(C2)C[C@@H](C(N)=O)N(C(=O)c2ccc(Cl)cc2)C3)c1 (some centres not stated)	none (no result: Calb FLC, T cruzi repl)
OCCN1CCN(c2ncnc3sc(-c4ccccc4)cc23)CC1	T cruzi repl 62 (no result: CSC inhib)
CC1=C(C(=O)Nc2ccccc2F)C(c2ccsc2)C2=C(CC(C)(C)CC2=O)N1 (configuration not stated)	Calb FLC inconclusive
Cn1cc(C(=O)N/N=C/c2ccc([N+](=O)[O-])cc2)c2ccccc21	none
Cc1cccc(C(=O)O/N=C/c2c(N3CCOCC3)n(C)c3ccccc23)c1	Beta apoptosis 97, Calb FLC 83, T cruzi repl 73
CCCC(=O)N(C)c1nnc(-c2ccc(OC)cc2)s1	none
Cc1cc(C)cc(S(=O)(=O)c2cnc3ccccc3n2)c1	none
COc1ccc2cc(/C(C)=N/NC(=S)Nc3cc(S(=O)(=O)N4CCOCC4)ccc3N3CCOCC3)ccc2c1	T cruzi repl 69
CC(C)n1cc(CN2CCC(C(=O)Nc3cccc(-c4cscn4)c3)CC2)cn1	none (no result: Beta apoptosis, CSC inhib)
COc1cc(/C=C2/NC(=O)N(Cc3ccccc3F)C2=O)cc(OC)c1OC	none
CN1Cc2c(N3CCOCC3)nc(SCc3ccccc3)c(C#N)c2CC1(C)C	T cruzi repl 58 (no result: CSC inhib)
Brc1ccccc1OCCCCCN1CCCC1	T cruzi repl 57
COc1ccc(CNC(=O)C2CCN(C(=O)N(C)C)CC2)c(OC)c1	none
Cc1nn(-c2ccccc2)c(C)c1C(=O)OC/C(O)=C(\C#N)c1nc2ccccc2[nH]1	Calb FLC 82
CCOC(=O)C(NS(=O)(=O)c1ccccc1)(C(F)(F)F)P(=O)(OCC(C)C)OCC(C)C (configuration not stated)	none
O=C1NN(c2ccc(Cl)c(Cl)c2)C(=O)/C1=C/c1ccc(-c2ccccc2C(=O)O)o1	Calb FLC 81
COc1ccc(OC)c(S(=O)(=O)Nc2cc(OC)c(Cl)cc2OC)c1	none
CCOc1ccc(C(=O)NC(=S)Nc2ccccc2N2CCC(C)CC2)cc1[N+](=O)[O-]	T cruzi repl 55
COCCn1cnc2c(c1=O)c1nc3ccccc3nc1n2/N=C/c1ccco1	none (no result: Beta apoptosis, CSC inhib)
CCN(CC(=O)NCc1ccc(Cl)cc1)C(=O)c1oc2ccccc2c1C	none
Oc1ccc(O)c2c1C1c3ccccc3C2c2ccccc21	Calb FLC 78.2
O=C(CN1CCN(Cc2ccccc2Cl)C1=O)NCCCN1CCOCC1	none
COc1cccc(C(=O)Nc2nnc(-c3ccc(F)cc3)o2)c1	Calb FLC 83
COc1ccc(C(=O)NNC(=S)NC(=O)c2cccc([N+](=O)[O-])c2)cc1	Calb FLC 81
O=C(NC(=S)Nc1ccc(N2CCCCC2)c(Cl)c1)c1cccs1	CSC inhib 81
COc1ccccc1-c1cc(C(F)(F)F)nc(N2CCCC2)n1	none
CC(C)C(=O)N1CCN(c2ccccc2NC(=O)c2ccc([N+](=O)[O-])o2)CC1	T cruzi repl 56
CC[C@H](C)Cc1cn([C@@H](CCCCNC(=O)OC(C)(C)C)C(=O)NCCCCCCCCCCC(=O)N2CCN(C(=O)OC(C)(C)C)CC2)nn1	Beta apoptosis 82 (no result: Calb FLC, T cruzi repl)
CCOC(=O)c1c(O)c2cc(Cl)ccc2n(CC)c1=O	none
CCOC(=O)C(=NC1CCCCC1)NNc1cccc(C(F)(F)F)c1	Calb FLC 57
CC(=O)Nc1ccc(NC(=O)C2CCCN2C(=O)Nc2ccc(F)cc2)cc1 (configuration not stated)	none
COc1ccc(C(=O)C2CCCN(Cc3ccc(C#CCCO)cc3)C2)cc1F (configuration not stated)	Calb FLC inconclusive, T cruzi repl 59
O=C(CNC(=O)c1ccco1)Nc1ccncc1	none
CC(=O)Nc1ccc(-c2csc(NC(=O)CCCc3cccs3)n2)cc1	CSC inhib 75.1
Cn1c(=O)n(CC#N)c2ccccc21	Calb FLC 102
COCc1nnc(NC(=O)C2CC(=O)N(c3ccc(C)c(Cl)c3)C2)s1 (configuration not stated)	none (no result: Beta apoptosis)
Fc1cccc(Cc2noc(CN3CCC(c4ccncc4)CC3)n2)c1	T cruzi repl 66
Oc1ccc(Nc2nc(-c3ccc4ccccc4c3)cs2)cc1	Beta apoptosis 84.4, CSC inhib 134.1
